{"source": "ChEMBL document CHEMBL2202989", "about": "“New adamantane phenylalkylamines with σ-receptor binding affinity and anticancer activity, associated with putative antagonism of neuropathic pain” (J Med Chem, 2012)", "key": {"[1]": {"assay": "Growth inhibition of human MSC cells after 48 hrs by SRB assay", "assay_type": "cell-based", "how_it_was_run": "(§1)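 Cells grown in RPMI 1640 with 5% heat-inactivated FCS, 2 mM L-glutamine and antibiotics, 37 °C, 5% CO2. Seeded at 3500–30000 cells/well and left 24 h before dosing. DMSO solutions added at 10-fold dilutions from 100 to 0.01 μM for 48 h. Cells TCA-fixed and SRB-stained, absorbance read at 540 nm; GI50 derived against the time-zero plate.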"}, "[2]": {"system": "BXPC-3", "assay": "Induction of apoptosis in human BxPC3 cells assessed as late apoptosis at 0.5 uM using annexin V/7-AAD by FACS analysis (reference value: 9 %)", "assay_type": "functional"}, "[3]": {"system": "IGROV-1", "assay": "Induction of apoptosis in human IGROV1 cells assessed as healthy cells at 50 uM using annexin V/7-AAD by FACS analysis (reference value: 86 %)", "assay_type": "functional"}, "[4]": {"system": "PC-3", "assay": "Growth inhibition of human PC3 cells after 48 hrs by SRB assay", "assay_type": "functional", "settings": "PC-3, 48 h", "how_it_was_run": "as §1"}, "[5]": {"system": "PC-3", "assay": "Cell cycle arrest in human PC3 cells assessed as accumulation at G1 phase at 15 uM after 24 hrs using propidium iodide staining by FACS analysis (reference value: 36 %)", "assay_type": "functional"}, "[6]": {"system": "BXPC-3", "assay": "Cell cycle arrest in human BxPC3 cells assessed as accumulation at S phase at 15 uM after 24 hrs using propidium iodide staining by FACS analysis (reference value: 33 %)", "assay_type": "functional", "how_it_was_run": "(§2)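 Cells were plated 24 h before treatment and exposed for 24 h at final 0.5, 5, 15 and 50 μM in 0.5% DMSO, against vehicle-treated controls. Cells were then trypsinised and fixed in cold ethanol for 3 h at 4 °C. They were stained in a mix of RNase (200 μg/mL) and PI (1 mg/mL) for 45 min at room temperature in the dark. Flow cytometry used 488 nm excitation and 10 000 gated cells. Phase percentages were assigned from DNA content.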"}, "[7]": {"system": "Mus musculus", "assay": "Analgesic activity in CD1 mouse neuropathic pain model assessed as reduction in paw licking time at 50 mg/kg, po administered 1 hr prior to formalin challenge in presence of paclitaxel", "assay_type": "functional, organism-based", "parameters": "dose 50 mg/kg", "how_it_was_run": "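CD1 male mice (34−40 g), free access to food and water, were given paclitaxel 6 mg/kg ip once in saline on day 0. On day 14 the test compound was given orally 1 h before formalin was injected into the hind paw. Time spent licking and biting the injected paw and leg was recorded at 0−5 and 35−40 min after formalin.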"}, "[8]": {"system": "BXPC-3", "assay": "Induction of apoptosis in human BxPC3 cells assessed as late apoptosis at 50 uM using annexin V/7-AAD by FACS analysis (reference value: 9 %)", "assay_type": "functional", "how_it_was_run": "(§3)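 Cells plated 24 h before treatment, then exposed 24 h to 0.5, 5, 15 or 50 μM compound (final DMSO 0.5%); vehicle controls included. Cells scraped and stained with annexin V-FITC and 7-AAD for 15 min on ice in the dark. Flow cytometry with 488 nm excitation, 10,000 gated cells. Early apoptosis was annexin V+/7-AAD−, late was annexin V+/7-AAD+.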"}, "[9]": {"system": "PC-3", "assay": "Cell cycle arrest in human PC3 cells assessed as accumulation at >G2/M phase at 50 uM after 24 hrs using propidium iodide staining by FACS analysis (reference value: 6 %)", "assay_type": "functional"}, "[10]": {"system": "IGROV-1", "assay": "Induction of apoptosis in human IGROV1 cells assessed as cleaved caspase3 containing cells at 0.5 uM by antibody-based FACS analysis (reference value: 3.9 %)", "assay_type": "functional"}, "[11]": {"system": "PC-3", "assay": "Cell cycle arrest in human PC3 cells assessed as accumulation at G1 phase at 0.5 uM after 24 hrs using propidium iodide staining by FACS analysis (reference value: 36 %)", "assay_type": "functional"}, "[12]": {"system": "OVCAR-5", "assay": "Antitumor activity against human OVCAR5 cells xenografted in SCID mouse assessed as tumor growth inhibition at 55 mg/kg, ip administered 5 consecutive days in a week for two cycles measured after 2 cycles relative to control", "assay_type": "functional", "settings": "OVCAR-5, ip, route intraperitoneal, read-out: TGI", "how_it_was_run": "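SCID mice carried OVCAR5 xenografts (10^6 cells per inoculum), 16 mice (32 tumors) per group, with ip dosing in 5% Tween 80 from a tumor volume of about 100 mm3. Caliper volume was measured twice weekly and %ΔT/ΔC derived. At termination, primary tumors were weighed and secondary metastases were scored at axillary and bone sites (n = 7−8). Two-tailed t test.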"}, "[13]": {"system": "U-251", "assay": "Growth inhibition of human U251 cells after 48 hrs by SRB assay", "assay_type": "functional", "settings": "U-251, 48 h", "how_it_was_run": "as §1"}, "[14]": {"system": "BXPC-3", "assay": "Induction of apoptosis in human BxPC3 cells assessed as cleaved caspase3 containing cells at 15 uM by antibody-based FACS analysis (reference value: 8.2 %)", "assay_type": "functional"}, "[15]": {"system": "IGROV-1", "assay": "Cell cycle arrest in human IGROV1 cells assessed as accumulation at sub G1 phase at 5 uM after 24 hrs using propidium iodide staining by FACS analysis (reference value: 4 %)", "assay_type": "functional"}, "[16]": {"system": "MIA PaCa-2", "assay": "Growth inhibition of human MIAPaCa2 cells after 48 hrs by SRB assay", "assay_type": "functional", "settings": "MIA PaCa-2, 48 h", "how_it_was_run": "as §1"}, "[17]": {"system": "PC-3", "assay": "Cell cycle arrest in human PC3 cells assessed as accumulation at sub G1 phase at 0.5 uM after 24 hrs using propidium iodide staining by FACS analysis (reference value: 4 %)", "assay_type": "functional"}, "[18]": {"system": "BXPC-3", "assay": "Cell cycle arrest in human BxPC3 cells assessed as accumulation at G2 phase at 50 uM after 24 hrs using propidium iodide staining by FACS analysis (reference value: 12 %)", "assay_type": "functional", "how_it_was_run": "as §2"}, "[19]": {"system": "PC-3", "assay": "Induction of apoptosis in human PC3 cells assessed as late apoptosis at 15 uM using annexin V/7-AAD by FACS analysis (reference value: 3 %)", "assay_type": "functional", "how_it_was_run": "as §3"}, "[20]": {"system": "BXPC-3", "assay": "Induction of apoptosis in human BxPC3 cells assessed as early apoptosis at 50 uM using annexin V/7-AAD by FACS analysis (reference value: 9 %)", "assay_type": "functional"}, "[21]": {"system": "IGROV-1", "assay": "Induction of apoptosis in human IGROV1 cells assessed as total apoptotic death at 0.5 uM using annexin V/7-AAD by FACS analysis (reference value: 13 %)", "assay_type": "functional", "how_it_was_run": "as §3"}, "[22]": {"system": "IGROV-1", "assay": "Induction of apoptosis in human IGROV1 cells assessed as late apoptosis at 5 uM using annexin V/7-AAD by FACS analysis (reference value: 5 %)", "assay_type": "functional"}, "[23]": {"system": "BXPC-3", "assay": "Induction of apoptosis in human BxPC3 cells assessed as healthy cells at 0.5 uM using annexin V/7-AAD by FACS analysis (reference value: 79 %)", "assay_type": "functional"}, "[24]": {"system": "DU-145", "assay": "Growth inhibition of human DU145 cells after 48 hrs by SRB assay", "assay_type": "functional", "settings": "DU-145, 48 h", "how_it_was_run": "as §1"}, "[25]": {"system": "BXPC-3", "assay": "Cell cycle arrest in human BxPC3 cells assessed as accumulation at G1 phase at 0.5 uM after 24 hrs using propidium iodide staining by FACS analysis (reference value: 41 %)", "assay_type": "functional", "how_it_was_run": "as §2"}, "[26]": {"system": "PC-3", "assay": "Induction of apoptosis in human PC3 cells assessed as cleaved caspase3 containing cells at 0.5 uM by antibody-based FACS analysis (reference value: 3.2 %)", "assay_type": "functional"}, "[27]": {"system": "IGROV-1", "assay": "Cell cycle arrest in human IGROV1 cells assessed as accumulation at G2 phase at 5 uM after 24 hrs using propidium iodide staining by FACS analysis (reference value: 19 %)", "assay_type": "functional"}, "[28]": {"settings": "read-out: LC50 (the source's name)"}}, "note": "The source made the active and inactive calls. The rule behind the calls is not given here."}
{"smiles": "CN1CCN(CCCc2ccc(C(c3ccccc3)C34CC5CC(CC(C5)C3)C4)cc2)CC1", "note": "(stereo not given)", "values": [{"measurement": "TGI", "setting": "[1]", "value": 30.9, "unit": "µM"}, {"measurement": "Activity", "setting": "[2]", "value": 7, "unit": "%"}, {"measurement": "Activity", "setting": "[3]", "value": 26, "unit": "%"}, {"measurement": "GI50", "setting": "[4]", "value": 3.43, "unit": "µM"}, {"measurement": "TGI", "setting": "[4]", "value": 6.72, "unit": "µM"}, {"measurement": "CC50", "setting": "[4]; [28]", "value": 0.01, "unit": "µM"}, {"measurement": "Activity", "setting": "[5]", "value": 25, "unit": "%"}, {"measurement": "Activity", "setting": "[6]", "value": 27, "unit": "%"}, {"measurement": "Activity", "setting": "[7]", "value": "Active"}, {"measurement": "Activity", "setting": "[8]", "value": 44, "unit": "%"}, {"measurement": "Activity", "setting": "[9]", "value": 17, "unit": "%"}, {"measurement": "Activity", "setting": "[10]", "value": 4.2, "unit": "%"}, {"measurement": "Activity", "setting": "[11]", "value": 34, "unit": "%"}, {"measurement": "inhibition in vivo at 55 mg/kg", "setting": "[12]", "value": 44.5, "unit": "%"}, {"measurement": "GI50", "setting": "[13]", "value": 3.62, "unit": "µM"}, {"measurement": "TGI", "setting": "[13]", "value": 5.93, "unit": "µM"}, {"measurement": "CC50", "setting": "[13]; [28]", "value": 0.00824, "unit": "µM"}, {"measurement": "Activity", "setting": "[14]", "value": 17.5, "unit": "%"}, {"measurement": "Activity", "setting": "[15]", "value": 4, "unit": "%"}, {"measurement": "GI50", "setting": "[16]", "value": 9.39, "unit": "µM"}, {"measurement": "TGI", "setting": "[16]", "value": 40.1, "unit": "µM"}, {"measurement": "CC50", "setting": "[16]; [28]", "value": 0.0726, "unit": "µM"}, {"measurement": "Activity", "setting": "[17]", "value": 4, "unit": "%"}, {"measurement": "Activity", "setting": "[18]", "value": 9, "unit": "%"}, {"measurement": "Activity", "setting": "[19]", "value": 7, "unit": "%"}, {"measurement": "Activity", "setting": "[20]", "value": 2, "unit": "%"}, {"measurement": "Activity", "setting": "[21]", "value": 11, "unit": "%"}, {"measurement": "Activity", "setting": "[22]", "value": 5, "unit": "%"}, {"measurement": "Activity", "setting": "[23]", "value": 82, "unit": "%"}, {"measurement": "GI50", "setting": "[24]", "value": 3.77, "unit": "µM"}, {"measurement": "TGI", "setting": "[24]", "value": 7.11, "unit": "µM"}, {"measurement": "CC50", "setting": "[24]; [28]", "value": 0.1, "unit": "µM"}, {"measurement": "Activity", "setting": "[25]", "value": 41, "unit": "%"}, {"measurement": "Activity", "setting": "[26]", "value": 1.7, "unit": "%"}, {"measurement": "Activity", "setting": "[27]", "value": 21, "unit": "%"}]}
